Experiment [1] addresses T1, Equilibrative nucleoside transporter 1 (Homo sapiens, UniProt Q99808).
T1 sequence (Q99808 whole entry): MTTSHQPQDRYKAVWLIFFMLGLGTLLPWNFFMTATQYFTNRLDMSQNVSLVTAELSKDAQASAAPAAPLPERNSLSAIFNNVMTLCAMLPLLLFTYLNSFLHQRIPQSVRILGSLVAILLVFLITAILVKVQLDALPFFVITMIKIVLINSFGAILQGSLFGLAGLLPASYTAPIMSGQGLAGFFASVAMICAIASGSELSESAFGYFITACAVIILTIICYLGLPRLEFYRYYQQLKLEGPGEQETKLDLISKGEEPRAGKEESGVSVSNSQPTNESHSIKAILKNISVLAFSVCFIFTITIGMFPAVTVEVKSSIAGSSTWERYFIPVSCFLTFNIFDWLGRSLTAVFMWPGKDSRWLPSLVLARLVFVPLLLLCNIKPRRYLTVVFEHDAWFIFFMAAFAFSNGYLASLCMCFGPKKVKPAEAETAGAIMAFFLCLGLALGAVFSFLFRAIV
As to the kind of experiment: Inhibition of [3H]NBTI binding to nucleoside transport protein of human erythrocyte membrane. Summed up:
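Equilibrium displacement of [3H]NBTI (KD 0.59 nM) from human erythrocyte ghost membranes at 25 °C. Membranes prepared by hypotonic lysis in Tris-HCl/MgCl2 pH 8.0 and resuspended in 50 mM Tris-HCl pH 7.4. Compounds giving ≥50% inhibition at 10 μM were run over a concentration range. IC50 values were converted to Ki, n = 3, reported with SEM.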

The target of experiment [2] is T2, Equilibrative nucleoside transporter 1 (Homo sapiens) (UniProt Q99808).
T2 sequence (whole entry): T1 sequence (Q99808 whole entry)
As to the kind of experiment: Displacement of [3H]NBTI from human erythrocyte membrane at 10 uM. Summed up: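 Human erythrocyte ghost membranes (whole blood lysed in 10 mM MgCl2/10 mM Tris-HCl pH 8.0, repeated water washes, resuspended in 50 mM Tris-HCl pH 7.4, stored −80 °C) incubated to equilibrium at 25 °C with [3H]NBTI (KD 0.59 nM). Test compound at a single 10 μM concentration. Result expressed as percent displacement of specific radioligand binding.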
Background: Displacement assays read how much labelled ligand stays bound in the presence of the test substance.

For orientation: Ki means a dissociation constant, usually derived from enzyme kinetics or from competition with a known ligand. High values mean lower affinity, low ones higher affinity. `COc1ccccc1Cn1cnc2c(SCc3ccc([N+](=O)[O-])cc3)ncnc21` gave a Ki in experiment [1] of 110 nM.

For the compound `O=[N+]([O-])c1ccc(CSc2ncnc3c2ncn3Cc2ccccc2-c2cccc(C(F)(F)F)c2)cc1`, the Ki in experiment [1] amounted to 86 nM.

Compound `O=[N+]([O-])c1ccc(CSc2ncnc3c2ncn3Cc2ccc(OC(F)(F)F)cc2)cc1` yielded a Binding activity in experiment [2] of 24%.

In the case of `COc1cccc(Cn2cnc3c(SCc4ccc([N+](=O)[O-])cc4)ncnc32)c1`, the affinity in experiment [1] corresponds to a Ki of 264 nM.

Regarding `O=[N+]([O-])c1ccc(CSc2ncnc3c2ncn3Cc2cccc(F)c2F)cc1`, the Binding activity in experiment [2] worked out at 32%.

In the case of `O=[N+]([O-])c1ccc(CSc2ncnc3c2ncn3Cc2cc(F)cc(F)c2)cc1`, the affinity in experiment [1], expressed as Ki, was 1540 nM. In other words, the single-digit micromolar range.

Regarding `O=[N+]([O-])c1ccc(CSc2ncnc3c2ncn3Cc2ccc([N+](=O)[O-])cc2)cc1`, the affinity in experiment [1] corresponds to a Ki of 200 nM.

`O=[N+]([O-])c1ccc(CSc2ncnc3c2ncn3Cc2cc(F)ccc2F)cc1` showed a Ki in experiment [1] of 1640 nM.

In experiment [1], `COc1ccc(-c2ccccc2Cn2cnc3c(SCc4ccc([N+](=O)[O-])cc4)ncnc32)cc1` showed a Ki of 104 nM.

In experiment [1], `COc1ccccc1-c1ccccc1Cn1cnc2c(SCc3ccc([N+](=O)[O-])cc3)ncnc21` yielded a Ki of 225 nM.

In turn, `O=[N+]([O-])c1ccc(CSc2ncnc3c2ncn3Cc2ccc(F)c(F)c2)cc1` registered a Ki in experiment [1] of 653 nM.

`O=[N+]([O-])c1ccc(CSc2ncnc3c2ncn3CCCc2ccccc2)cc1` showed a Ki in experiment [1] of 488 nM.

Compound `COc1cc(Cn2cnc3c(SCc4ccc([N+](=O)[O-])cc4)ncnc32)cc(OC)c1` showed a Binding activity in experiment [2] of 47%.

As to `O=[N+]([O-])c1ccc(CSc2ncnc3c2ncn3Cc2c(F)cccc2F)cc1`, the Binding activity in experiment [2] was 32%.

The compound `O=[N+]([O-])c1ccc(CSc2ncnc3c2ncn3Cc2cccc(C(F)(F)F)c2)cc1` yielded a Ki in experiment [1] of 2170 nM.

For the compound `CC(C)(C)OC(=O)Nc1ccccc1Cn1cnc2c(SCc3ccc([N+](=O)[O-])cc3)ncnc21`, the inhibition constant Ki in experiment [1] is 422 nM.

In experiment [1], `O=[N+]([O-])c1ccc(CSc2ncnc3c2ncn3CCc2ccccc2)cc1` came in with a Ki of 2200 nM.

With `COc1cccc(-c2ccccc2Cn2cnc3c(SCc4ccc([N+](=O)[O-])cc4)ncnc32)c1`, the affinity in experiment [1] corresponds to a Ki of 221 nM.

`O=[N+]([O-])c1ccc(CSc2ncnc3c2ncn3Cc2cccc(Cl)c2)cc1` gave a Ki in experiment [1] of 212 nM.

Regarding `O=[N+]([O-])c1ccc(CSc2ncnc3c2ncn3Cc2ccccc2-c2ccc(F)cc2)cc1`, in experiment [1], the affinity corresponds to a Ki of 93 nM. This Ki lies about 2.3-fold lower than the previous one.

In the case of `Cc1ccc(Cn2cnc3c(SCc4ccc([N+](=O)[O-])cc4)ncnc32)cc1`, affinity in experiment [1] was put at a Ki of 711 nM.

For the compound `O=[N+]([O-])c1ccc(CSc2ncnc3c2ncn3Cc2ccc(Cl)cc2)cc1`, the Ki in experiment [1] amounted to 236 nM.

Compound `O=[N+]([O-])c1ccc(CSc2ncnc3c2ncn3Cc2ccccc2O)cc1` registered a Ki in experiment [1] of 39 nM.

In turn, `Nc1ccccc1Cn1cnc2c(SCc3ccc([N+](=O)[O-])cc3)ncnc21` gave a Ki in experiment [1] of 124 nM. Against the preceding compound, the Ki is about 3.2-fold higher.

`COc1ccc(Cn2cnc3c(SCc4ccc([N+](=O)[O-])cc4)ncnc32)cc1`: in experiment [1], affinity was put at a Ki of 563 nM.

In experiment [1], `O=[N+]([O-])c1ccc(CSc2ncnc3c2ncn3Cc2ccc(I)cc2)cc1` showed a Ki of 130 nM.

Compound `O=[N+]([O-])c1ccc(CSc2ncnc3c2ncn3Cc2cccnc2)cc1` yielded a Ki in experiment [1] of 2710 nM.

In experiment [1], `O=[N+]([O-])c1ccc(CSc2ncnc3c2ncn3Cc2ccccc2-c2ccccc2O)cc1` registered a Ki of 196 nM.

In the case of `O=[N+]([O-])c1ccc(CSc2ncnc3c2ncn3Cc2ccccc2-c2ccsc2)cc1`, the Ki in experiment [1] turned out to be 89 nM. Against the preceding compound, the Ki is about 2.2-fold lower.

For the compound `O=[N+]([O-])c1ccc(CSc2ncnc3c2ncn3Cc2ccc(Cl)c(Cl)c2)cc1`, the Binding activity in experiment [2] is 34%.

Take `O=[N+]([O-])c1ccc(CSc2ncnc3c2ncn3Cc2ccccc2-c2cccs2)cc1`: the affinity in experiment [1], expressed as Ki, was 129 nM. That is a sub-micromolar value.

For `O=[N+]([O-])c1ccc(CSc2ncnc3c2ncn3Cc2ccncc2)cc1`, affinity in experiment [1] was put at a Ki of 2170 nM.

Take `O=[N+]([O-])c1ccc(CSc2ncnc3c2ncn3Cc2ccccc2-c2ccccc2)cc1`: the affinity in experiment [1], expressed as Ki, was 281 nM.

In experiment [1], `O=[N+]([O-])c1ccc(CSc2ncnc3c2ncn3Cc2cccc(F)c2)cc1` registered a Ki of 361 nM.

`O=[N+]([O-])c1ccc(CSc2ncnc3c2ncn3Cc2ccccc2F)cc1` displayed a Binding activity in experiment [2] of 38%.

In experiment [1], `O=[N+]([O-])c1ccc(CSc2ncnc3c2ncn3Cc2ccc(F)cc2F)cc1` came in with a Ki of 4880 nM.

`O=[N+]([O-])c1ccc(CSc2ncnc3c2ncn3Cc2ccc(F)cc2)cc1` had a Ki in experiment [1] of 3340 nM.

Regarding `O=[N+]([O-])c1ccc(CSc2ncnc3c2ncn3Cc2c(Cl)cccc2Cl)cc1`, in experiment [2], the Binding activity turned out to be 6%.

Turning to `O=[N+]([O-])c1ccc(CSc2ncnc3c2ncn3Cc2ccccc2-c2ccc(O)cc2)cc1`, in experiment [1], the inhibitory constant (Ki) was 154 nM.

With `O=[N+]([O-])c1ccc(CSc2ncnc3c2ncn3Cc2ccccc2-c2cccc(O)c2)cc1`, the Ki in experiment [1] came to 196 nM.

For `O=[N+]([O-])c1ccc(CSc2ncnc3c2ncn3Cc2cccc(O)c2)cc1`, in experiment [1], the affinity corresponds to a Ki of 153 nM.

`O=[N+]([O-])c1ccc(CSc2ncnc3c2ncn3Cc2ccccc2Cl)cc1` showed a Binding activity in experiment [2] of 44%.

Turning to `O=[N+]([O-])c1ccc(CSc2ncnc3c2ncn3Cc2ccccc2-c2ccccc2F)cc1`, the affinity in experiment [1], expressed as Ki, was 111 nM. This lies in the sub-micromolar range.

Compound `Cc1ccccc1-c1ccccc1Cn1cnc2c(SCc3ccc([N+](=O)[O-])cc3)ncnc21` came in with a Ki in experiment [1] of 126 nM.

On to `O=[N+]([O-])c1ccc(CSc2ncnc3c2ncn3Cc2ccccn2)cc1`, for which the Binding activity in experiment [2] amounted to 42%.

In experiment [1], `O=[N+]([O-])c1ccc(CSc2ncnc3c2ncn3Cc2ccccc2-c2ccc(C(F)(F)F)cc2)cc1` returned a Ki of 39 nM.

Source of the values: ChEMBL document CHEMBL1138795, “Inhibition of nucleoside transport by new analogues of 4-nitrobenzylthioinosine: replacement of the ribose moiety by substituted benzyl groups” (J Med Chem, 2004).
